The sample as a whole holds a higher share of hits than the screen did.
L major viab – Leishmania major promastigote growth inhibition, primary screen | AID 1063, 2008 | Leishmania major promastigotes, resazurin fluorescence viability | actives 9% (n = 200,000) | inhibition, % at 10 µM;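 note: promastigotes grown with compound for 44 hours at 28 °C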
Avidin fluor – green autofluorescence of compounds with avidin beads – biophysical, 488/530 nm, flow cytometry, artefact control, profiling panel. compound fluorescence 488/530 nm; hits give high values. fluorescence (KMESF) at 10 µM. actives 0.38% (n = 220,000). AID 1775, 2009; in the data active = fluorescence above about 47
GSH bead fluor – compound fluorescence on glutathione beads, profiling panel, artefact control, biophysical, 488/530 nm, flow cytometry; GSH beads flow cytometry, compound fluorescence 488/530 nm; hits give high values; fluorescence (KMESF) at 10 µM; actives 0.25% (n = 190,000); in the data active = fluorescence above about 89;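 note: glutathione beads carrying GST-tagged Bcl family fusion proteins plus one bare bead set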
PKD1 inh – inhibitors of human PKD1 kinase, biochemical, fluorescence polarization | PKD1 kinase fluorescence polarization assay | inhibition, % (test concentration not listed) | actives 0.056% (n = 200,000)
ABCB1 block – ABCB1 efflux pump inhibitors, primary screen, cell-based, multiplex, flow cytometry, ABCG2 counter-screen; inhibition, % at 6.6 µM; actives 0.067% (n = 190,000); AID 1326, 2008; ATP-dependent translocase ABCB1 (Homo sapiens), P08183; CCRF-Adr cells, JC-1 efflux; in the data active = inhibition above about 40%;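 note: higher value means more JC-1 retained so stronger ABCB1 efflux block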
ABCG2 inh – ABCG2 efflux pump inhibitors, primary screen, multiplex with ABCB1, IgMXP3 cells, flow cytometry | Broad substrate specificity ATP-binding cassette transporter ABCG2 (Homo sapiens), Q9UNQ0 | JC-1 efflux | inhibition, % at 6.6 µM | actives 0.1% (n = 190,000) | AID 1325, 2008;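 active = inhibition above 80%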
Target sequence (Q9UNQ0 whole entry, looked up): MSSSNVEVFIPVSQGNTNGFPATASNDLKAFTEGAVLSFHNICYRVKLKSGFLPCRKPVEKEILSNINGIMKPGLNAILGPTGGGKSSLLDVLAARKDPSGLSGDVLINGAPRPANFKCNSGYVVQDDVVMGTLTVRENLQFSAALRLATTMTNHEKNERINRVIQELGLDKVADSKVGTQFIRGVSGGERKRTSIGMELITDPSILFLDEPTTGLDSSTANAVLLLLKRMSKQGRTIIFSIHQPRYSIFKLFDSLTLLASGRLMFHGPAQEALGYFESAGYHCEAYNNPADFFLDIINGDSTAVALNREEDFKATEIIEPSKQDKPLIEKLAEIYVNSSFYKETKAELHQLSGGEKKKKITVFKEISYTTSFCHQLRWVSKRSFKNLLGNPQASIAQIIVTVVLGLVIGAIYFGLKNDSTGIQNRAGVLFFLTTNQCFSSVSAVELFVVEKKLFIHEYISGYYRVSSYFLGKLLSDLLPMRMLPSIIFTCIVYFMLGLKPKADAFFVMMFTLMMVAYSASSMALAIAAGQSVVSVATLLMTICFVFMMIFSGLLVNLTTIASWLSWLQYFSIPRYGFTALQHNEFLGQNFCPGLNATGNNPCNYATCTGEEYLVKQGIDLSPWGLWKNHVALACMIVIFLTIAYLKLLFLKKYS
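Read-out basis: Efflux inhibition in percent versus controls | Test system: ABCG2 IgMXP3 and barcoded ABCB1 CCRF-Adr cell mix | Quantity: 3 million cells/mL in well | Schedule: 10 min at 25 °C | Control set: Nicardipine as high control, DMSO as low control | Reagent: JC-1 as fluorescent efflux pump substrate | Signal: Flow cytometry of retained JC-1 fluorescence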
Of the large screens only hits and unclear results are named; the others gave an inactive call. Cut-off read from the data, not from the text of the source, unless noted: active = inhibition above about 50%; inactive = the rest.

CC1CC(C)CN(CCOCCSc2ccc(Cl)cc2)C1 (centres undefined)	L major viab 90.5
CCc1ccc(CNCc2ccc(F)cc2)cc1	L major viab 70.8
NS(=O)(=O)c1ccc(CCNC(=S)Nc2ccccc2)cc1	none
O=C(N/N=C/c1sc2ccccc2c1O)c1cccc2ccccc12	L major viab 86.4
CCCCCc1ccc(OCCCC[n+]2ccc(C)cc2)c(CCCCC)c1	L major viab 100
CC1CCCCC1NC(=O)/C(C#N)=C/c1ccc(OCC(N)=O)cc1 (centres undefined)	L major viab 64
O=c1c(-c2ccc(Br)cc2)coc2c(CN3CCOCC3)c(O)ccc12	L major viab 99.5 (no result: ABCB1 block, ABCG2 inh)
Cc1cc(C(=O)COc2ccccc2Cl)c(C)n1-c1ccc2c(c1)OCO2	none
c1ccc(Cn2nnnc2CN2CCN(Cc3ccc4c(c3)OCO4)CC2)cc1	L major viab 88.5
c1cncc(-c2nc3ccccc3[nH]2)c1	none
Fc1ccc(COc2ccccc2-c2ccnc3ncnn23)cc1	none
S=c1[nH]nc(-c2ccc3ccccc3n2)n1-c1ccccc1Cl	L major viab 52.2
CCC(=O)N1CCc2cc(S(=O)(=O)NCCCN(CC)Cc3ccccc3)ccc21	L major viab 55
Cc1nnc(N2CCN(C)CC2)c2nn(-c3ccc(Cl)cc3)c(C)c12	none (no result: Avidin fluor, GSH bead fluor, ABCB1 block, ABCG2 inh)
Cc1cc(/C=C(\C#N)C(=O)NCc2ccco2)c(C)n1C1CCCC1	L major viab 72.0
Cc1nn(-c2ccccc2)c2c1C(c1ccc(Br)s1)C(C#N)=C(N)O2 (centres undefined)	L major viab 80.5
CC1CC(C)CN(CCCSc2ccccc2)C1 (centres undefined)	L major viab 92.3
O=C1CCCN1CCCN=c1c([N+](=O)[O-])nn(-c2ccc(Cl)cc2)n1O	L major viab 73.0
OCc1cn(-c2ccccc2)nc1-c1ccc(-c2nn(-c3ccccc3)cc2CO)cc1	none
Cc1ccc2nc(-c3cccnc3)c(Nc3ccccc3C)n2c1	none
COc1cc(/C=C(/C#N)c2nc(-c3cc4ccccc4oc3=O)cs2)cc([N+](=O)[O-])c1O	none (no result: L major viab, GSH bead fluor, PKD1 inh, ABCB1 block, ABCG2 inh)
CC(C)C(=O)N1CCN(c2ccccc2NC(=S)NC(=O)c2cccs2)CC1	none
COc1ccc2nc(N/C(N)=N/S(C)(=O)=O)nc(C)c2c1	none (no result: L major viab, GSH bead fluor, PKD1 inh, ABCB1 block, ABCG2 inh)
CCOc1cc(/C=N/O)ccc1OCc1ccc(C)cc1	L major viab 60.6 (no result: ABCB1 block)
Cc1ccc(NS(=O)(=O)c2cc(OCC(N)=O)c(C)cc2Cl)cc1	L major viab 78.5
O=C(N/N=C/c1cccc(O)c1)c1csc2ccccc12	L major viab 69
Cc1ccc(-n2c(C)cc(C(=O)COC(=O)c3ccc[nH]c3=O)c2C)cc1	L major viab 70.2
CCCCC(=O)NC(c1ccc(OC)c(OC)c1)c1c(O)ccc2ccccc12 (centres undefined)	L major viab 100.0
O=C1CSC(=S)N1CC1CCCO1 (centres undefined)	L major viab 80.9
C/C(=N\Nc1ccccn1)c1ccc2c(c1)OCO2	none
COCCCNC(=S)NNC(=O)c1csc2ccccc12	none
O=C(COc1ncnc2ccccc12)Nc1cc([N+](=O)[O-])ccc1F	none (no result: L major viab, GSH bead fluor, PKD1 inh, ABCB1 block, ABCG2 inh)
COc1ccc(CCNC(=O)CSc2nc3[nH]ncc3c(=O)[nH]2)cc1OC	none
CC1(C)Cc2ccccc2C(/C(=N\Nc2cccc(Cl)c2)C(N)=O)=N1	L major viab 98 (no result: ABCB1 block, ABCG2 inh)
CC1CC(C)CN(CCOCCSc2ccccc2)C1 (centres undefined)	L major viab 89.4
CN(C)CCCNC(=O)c1ccc(-c2ccccc2)cc1	L major viab 85.8
COc1ccc(C(NC(C)=O)c2c(O)ccc3ccccc23)cc1OC (centres undefined)	none
CC(C)NC(=O)CC(=O)NN=C1CCCCC1	none
C=C1C(C(=O)Nc2ccccc2)C1C(=O)Nc1ccccc1 (centres undefined)	none (no result: L major viab, GSH bead fluor, PKD1 inh, ABCB1 block, ABCG2 inh)
Cc1ccc(N=C2NC(=O)/C(=C/c3cccn3C)S2)cc1	none (no result: L major viab, GSH bead fluor, PKD1 inh, ABCB1 block, ABCG2 inh)
CCCCOc1ccccc1C1C(C(=O)OC)=CN(CC)C=C1C(=O)OC	L major viab 61
Cc1ccc(OCC(=O)N/N=C/C=C/c2ccco2)cc1	L major viab 76
O=C(COc1ccc(/C=N/NC(=O)c2cc3ccccc3o2)cc1Cl)Nc1ccccc1	Avidin fluor 49, GSH bead fluor 116
COc1ccc(C(=O)C[n+]2ccc3c(c2)nnn3-c2ccccc2)cc1	none
CCOC(=O)N1CCN(C(=O)C2CCN(Cc3cccc(OCc4ccccc4)c3)CC2)CC1	none
S=C(Nc1cccc2ccccc12)NC1CCCCC1	L major viab 99.2
CCc1cccc(CC)c1-n1c(SCn2nnc3ccccc3c2=O)nnc1-c1cccnc1	L major viab 67.2
O=C(CC12CC3CC(CC(C3)C1)C2)NC(=S)Nc1ccc(CN2CCOCC2)cc1	none
Cc1csc(SCC(=O)NCc2ccccc2Cl)n1	none
CCN1C(=O)C(O)(CC(=O)/C=C/C=C/c2ccccc2)c2ccccc21 (centres undefined)	L major viab 74.9
O=c1[nH]c(C2CC2)nc2sc3c(c12)CCCC3	none
CCc1nnc(NS(=O)(=O)c2ccc(NC(=O)c3ccccc3)cc2)s1	none (no result: L major viab, GSH bead fluor, PKD1 inh, ABCB1 block, ABCG2 inh)
COc1ccccc1/C=N/NC(=O)C(=O)Nc1ccccc1OC(F)(F)C(F)F	none
COc1c(Br)cc(C(N)=O)cc1OCc1ccccc1	none
Cc1ccc(NC(=O)CN(C)CC(=O)Nc2ccc(F)c(Cl)c2)cc1	none
COc1ccc(N/C=C\C(=O)c2ccc3c(c2)OCO3)cc1OC	L major viab 88
O=C(O)c1ccc(NC2=C(Cl)C(=O)c3ccccc3C2=O)cc1	none (no result: L major viab, GSH bead fluor, PKD1 inh, ABCB1 block, ABCG2 inh)
CCC1SC2=NC(C)=C(C(=O)OC)C(c3cccs3)N2C1=O (centres undefined)	none
Clc1ccc(CN=C(Nc2ccccc2)NC2CCCCC2)cc1	L major viab 95
CCOC(=O)N1CCC(N2CCCC(C(=O)c3cc(C)c(OC)c(C)c3)C2)CC1 (centres undefined)	L major viab 92.8
CC(C)CNC(=O)c1cc2nc(C3CC3)cc(C(F)(F)F)n2n1	none (no result: Avidin fluor, GSH bead fluor, ABCB1 block, ABCG2 inh)
O=S(=O)(c1cnccc1N1CCN(/N=C/c2ccccc2)CC1)N1CCCCC1	L major viab 50.4
COc1ccc(/C=N/Nc2ncnc(Cl)c2N)cc1OC	none
Nc1nc(-c2ccccn2)nc(N)c1Cc1c(F)cccc1Cl	L major viab 100.6
CCN(CC)CCCN=Cc1c(O)n(Cc2ccccc2)c(=O)c2ccccc12	L major viab 99.2
Cc1ccc(S(=O)(=O)N(CCCO)CC(O)CON=C2c3ccccc3-c3ccccc32)cc1 (centres undefined)	L major viab 100.3
c1ccc(CN2CCN(c3ncnc4c3[nH]c3ccccc34)CC2)cc1	L major viab 89.3
CCCCOC(=O)C(C)Nc1n[nH]c(=S)[nH]c1=O (centres undefined)	none
